# Measured values published in ChEMBL document CHEMBL5724801, “EUbOPEN Chemogenomics Library - Multiplex” (2024).
# Several values for one entry are separate records, joined by “and”; a condition that tells them apart may be missing. Equal entries are not always repeated.
# Tests used:
# U2OS = assay: Multiplex assay against U2OS; assay type: toxicity, cell-based; conditions: human
# In short: (§1)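 Compound was added to live cells that had been stained at seeding with Hoechst33342, BioTracker Green Microtubule Cytoskeleton Dye, MitoTracker Red and Annexin V Alexa Fluor 680, and imaging followed on a CQ1 microscope at 37°C and 5% CO2. CellPathfinder machine-learning gating divided cells into Hoechst high-intensity objects or normal cells, normal cells into healthy, pyknosed or fragmented nuclei, and pyknosed cells into mitotic or apoptotic. Tubulin, mitochondrial-mass and membrane-permeability phenotypes are per cents of healthy-nucleus cells.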
# Fibroblast = assay: Multiplex assay against human fibroblast; assay type: toxicity, cell-based; in short: as §1
# [1] = 12 h, 1 µM, compound concentration 1 uM
# [2] = 12 h, 10 µM, compound concentration 10 uM
# [3] = 24 h, 1 µM, compound concentration 1 uM
# [4] = 24 h, 10 µM, compound concentration 10 uM
# [5] = 48 h, 1 µM, compound concentration 1 uM
# [6] = 48 h, 10 µM, compound concentration 10 uM
compound,measurement,setting,value
N#Cc1cc(F)cc(-c2nc(-c3ccc(F)cn3)no2)c1,Population Apoptotic (%),U2OS; [1],55% and 100%
same,Population Fragmented Nuclei (%),U2OS; [1],24% and 17%
same,Population Healthy Nuclei (%),U2OS; [1],65% and 79%
same,Population Hoechst High Intensity Objects (%),U2OS; [1],1% and 0%
same,Population Membrane Permeable-Phenotype (%),U2OS; [1],5% and 6%
same,Population Mitochondria Different-Phenotype (%),U2OS; [1],0% and 5%
same,Population Normal (%),U2OS; [1],98% and 99%
same,Population Pyknosed Nuclei (%),U2OS; [1],10% and 4%
same,Population Tubulin-Different-Phenotype (%),U2OS; [1],3% and 2%
same,Total Cell Count,U2OS; [1],178 and 101
same,Population Apoptotic (%),U2OS; [2],76% and 88%
same,Population Fragmented Nuclei (%),U2OS; [2],33% and 12%
same,Population Healthy Nuclei (%),U2OS; [2],59% and 81%
same,Population Hoechst High Intensity Objects (%),U2OS; [2],1%
same,Population Membrane Permeable-Phenotype (%),U2OS; [2],8% and 7%
same,Population Mitochondria Different-Phenotype (%),U2OS; [2],2% and 4%
same,Population Mitotic Cells (%),U2OS; [2],23% and 11%
same,Population Normal (%),U2OS; [2],98%
same,Population Pyknosed Nuclei (%),U2OS; [2],6%
same,Population Tubulin-Different-Phenotype (%),U2OS; [2],2% and 1%
same,Total Cell Count,U2OS; [2],196 and 151
same,Population Apoptotic (%),U2OS; [3],90%
same,Population Fragmented Nuclei (%),U2OS; [3],22% and 8%
same,Population Healthy Nuclei (%),U2OS; [3],66% and 84%
same,Population Hoechst High Intensity Objects (%),U2OS; [3],4% and 0%
same,Population Membrane Permeable-Phenotype (%),U2OS; [3],8% and 2%
same,Population Mitochondria Different-Phenotype (%),U2OS; [3],0% and 3%
same,Population Mitotic Cells (%),U2OS; [3],9% and 10%
same,Population Normal (%),U2OS; [3],95% and 99%
same,Population Pyknosed Nuclei (%),U2OS; [3],11% and 8%
same,Population Tubulin-Different-Phenotype (%),U2OS; [3],4% and 2%
same,Total Cell Count,U2OS; [3],197 and 126
same,Population Apoptotic (%),U2OS; [4],93% and 88%
same,Population Healthy Nuclei (%),U2OS; [4],60% and 85%
same,Population Hoechst High Intensity Objects (%),U2OS; [4],1% and 0%
same,Population Membrane Permeable-Phenotype (%),U2OS; [4],7% and 5%
same,Population Mitochondria Different-Phenotype (%),U2OS; [4],0% and 1%
same,Population Mitotic Cells (%),U2OS; [4],6% and 11%
same,Population Normal (%),U2OS; [4],98% and 99%
same,Population Pyknosed Nuclei (%),U2OS; [4],7% and 4%
same,Population Tubulin-Different-Phenotype (%),U2OS; [4],2% and 1%
same,Total Cell Count,U2OS; [4],230 and 216
same,Population Apoptotic (%),U2OS; [5],96% and 100%
same,Population Fragmented Nuclei (%),U2OS; [5],18% and 15%
same,Population Healthy Nuclei (%),U2OS; [5],71% and 79%
same,Population Hoechst High Intensity Objects (%),U2OS; [5],1%
same,Population Membrane Permeable-Phenotype (%),U2OS; [5],4%
same,Population Mitochondria Different-Phenotype (%),U2OS; [5],0% and 3%
same,Population Mitotic Cells (%),U2OS; [5],3% and 0%
same,Population Normal (%),U2OS; [5],98%
same,Population Pyknosed Nuclei (%),U2OS; [5],9% and 5%
same,Population Tubulin-Different-Phenotype (%),U2OS; [5],2% and 1%
same,Total Cell Count,U2OS; [5],290 and 199
same,Population Apoptotic (%),U2OS; [6],85% and 94%
same,Population Fragmented Nuclei (%),U2OS; [6],30% and 10%
same,Population Healthy Nuclei (%),U2OS; [6],62% and 84%
same,Population Hoechst High Intensity Objects (%),U2OS; [6],1%
same,Population Membrane Permeable-Phenotype (%),U2OS; [6],6% and 4%
same,Population Mitochondria Different-Phenotype (%),U2OS; [6],2%
same,Population Mitotic Cells (%),U2OS; [6],14% and 5%
same,Population Normal (%),U2OS; [6],98%
same,Population Pyknosed Nuclei (%),U2OS; [6],7% and 5%
same,Population Tubulin-Different-Phenotype (%),U2OS; [6],3% and 2%
same,Total Cell Count,U2OS; [6],282 and 344
same,Population Apoptotic (%),Fibroblast; [1],28% and 38%
same,Population Fragmented Nuclei (%),Fibroblast; [1],21% and 32%
same,Population Healthy Nuclei (%),Fibroblast; [1],63% and 37%
same,Population Hoechst High Intensity Objects (%),Fibroblast; [1],0% and 6%
same,Population Mitochondria Different-Phenotype (%),Fibroblast; [1],5% and 6%
same,Population Mitotic Cells (%),Fibroblast; [1],71% and 61%
same,Population Normal (%),Fibroblast; [1],100% and 93%
same,Population Pyknosed Nuclei (%),Fibroblast; [1],15% and 29%
same,Population Tubulin-Different-Phenotype (%),Fibroblast; [1],22% and 48%
same,Total Cell Count,Fibroblast; [1],136 and 93
same,Population Apoptotic (%),Fibroblast; [2],48% and 28%
same,Population Fragmented Nuclei (%),Fibroblast; [2],15% and 42%
same,Population Healthy Nuclei (%),Fibroblast; [2],67% and 32%
same,Population Hoechst High Intensity Objects (%),Fibroblast; [2],1% and 8%
same,Population Membrane Permeable-Phenotype (%),Fibroblast; [2],2% and 9%
same,Population Mitochondria Different-Phenotype (%),Fibroblast; [2],5% and 12%
same,Population Mitotic Cells (%),Fibroblast; [2],51% and 72%
same,Population Normal (%),Fibroblast; [2],98% and 91%
same,Population Pyknosed Nuclei (%),Fibroblast; [2],17% and 24%
same,Population Tubulin-Different-Phenotype (%),Fibroblast; [2],23% and 36%
same,Total Cell Count,Fibroblast; [2],179 and 110
same,Population Apoptotic (%),Fibroblast; [3],40% and 27%
same,Population Fragmented Nuclei (%),Fibroblast; [3],19% and 39%
same,Population Healthy Nuclei (%),Fibroblast; [3],68% and 38%
same,Population Hoechst High Intensity Objects (%),Fibroblast; [3],2% and 7%
same,Population Mitochondria Different-Phenotype (%),Fibroblast; [3],3%
same,Population Mitotic Cells (%),Fibroblast; [3],60% and 72%
same,Population Normal (%),Fibroblast; [3],97% and 92%
same,Population Pyknosed Nuclei (%),Fibroblast; [3],11% and 22%
same,Total Cell Count,Fibroblast; [3],131 and 88
same,Population Apoptotic (%),Fibroblast; [4],70% and 35%
